Source: ChEMBL document CHEMBL1649560, “Beta-lactamase-mediated beta-lactam resistance in Campylobacter species: prevalence of Cj0299 (bla OXA-61) and evidence for a novel beta-Lactamase in C. jejuni” (2009)
In brackets after ≈: the same amount, converted by molar mass.

Tests used:
Type in all cases: functional
[1] = system: Campylobacter jejuni; assay: Antibacterial activity against bla gene-negative and nitrocefin reaction-negative beta-lactamase harboring Campylobacter jejuni isolate P850 by NCCLS agar doubling dilution method
Outline: (§1)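 MICs of β-lactams by agar doubling dilution following the NCCLS (CLSI) Campylobacter Working Group procedure, with C. jejuni NCTC 11168 and C. coli NCTC 11366 as controls. Isolates were from UK poultry flocks. β-Lactamase status was set by Cj0299 PCR (281-bp amplimer) and by a nitrocefin colour change of sonicated lysate within 5 min, or within 30 min on repeat.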

[2] = system: Campylobacter jejuni; assay: Antibacterial activity against bla gene-positive and nitrocefin reaction-positive beta-lactamase harboring Campylobacter jejuni isolate P316 by NCCLS agar doubling dilution method
Outline: (§2)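 MICs by agar doubling dilution per the NCCLS (now CLSI) Campylobacter Working Group method. Isolates came from UK chicken flocks (feces, ceca or farm environment), 2000–2006. C. jejuni NCTC 11168 and C. coli NCTC 11366 served as control strains. The ampicillin resistance cutoff was 8 μg/ml; BSAC/CLSI Enterobacteriaceae guidelines were used for other agents.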

[3] = system: Campylobacter jejuni; assay: Antibacterial activity against bla gene-positive and nitrocefin reaction-positive beta-lactamase harboring Campylobacter jejuni isolate P1730 by NCCLS agar doubling dilution method; outline: as §2
[4] = system: Campylobacter jejuni; assay: Antibacterial activity against bla gene-negative and nitrocefin reaction-negative beta-lactamase harboring Campylobacter jejuni isolate P835 by NCCLS agar doubling dilution method; outline: as §1
[5] = system: Campylobacter jejuni; assay: Antibacterial activity against bla gene-positive and nitrocefin reaction-positive beta-lactamase harboring Campylobacter jejuni isolate P286 by NCCLS agar doubling dilution method; outline: as §2
[6] = system: Campylobacter jejuni; assay: Antibacterial activity against Campylobacter jejuni by NCCLS agar doubling dilution method
Outline: (§3)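 MICs by agar doubling dilution following the NCCLS (CLSI) Campylobacter Working Group procedure, applied to ampicillin- and amoxicillin-resistant isolates from UK chicken flocks (2000–2006). C. jejuni NCTC 11168 and C. coli NCTC 11366 served as control strains. Resistance was called at an ampicillin cutoff of 8 μg/ml. Other agents were judged against Enterobacteriaceae guidelines (BSAC, CLSI).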

[7] = system: Campylobacter jejuni; assay: Antibacterial activity against Campylobacter jejuni isolate P270 harboring blaOXA-61::cat gene by NCCLS agar doubling dilution method
[8] = system: Campylobacter jejuni; assay: Antibacterial activity against bla gene-negative and nitrocefin reaction-positive beta-lactamase harboring Campylobacter jejuni isolate P854 by NCCLS agar doubling dilution method; outline: as §1
[9] = system: Campylobacter jejuni; assay: Antibacterial activity against Campylobacter jejuni isolate P1093 harboring blaOXA-61::cat gene by NCCLS agar doubling dilution method
Outline: (§4)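 Agar doubling dilution MICs (NCCLS/CLSI Campylobacter Working Group method) against Cj0299-inactivated mutants. Mutants were made by transforming the C. jejuni isolate with pCI and selecting on Mueller-Hinton agar with 10 μg/ml chloramphenicol for 3–5 days. Chromosomal insertion was confirmed by PCR with Cj0299 and cat primers.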

[10] = system: Campylobacter coli; assay: Antibacterial activity against bla gene-positive and nitrocefin reaction-positive beta-lactamase harboring Campylobacter coli isolate P321 by NCCLS agar doubling dilution method; outline: as §1
[11] = system: Campylobacter jejuni; assay: Antibacterial activity against bla gene-positive and nitrocefin reaction-positive beta-lactamase harboring Campylobacter jejuni isolate P285 by NCCLS agar doubling dilution method; outline: as §2
[12] = system: Campylobacter jejuni; assay: Antibacterial activity against bla gene-positive and nitrocefin reaction-negative beta-lactamase harboring Campylobacter jejuni NCTC 11168 by NCCLS agar doubling dilution method; outline: as §1
[13] = system: Campylobacter jejuni; assay: Antibacterial activity against bla gene-positive and nitrocefin reaction-negative beta-lactamase harboring Campylobacter jejuni isolate P1699 by NCCLS agar doubling dilution method; outline: as §1
[14] = system: Campylobacter jejuni; assay: Antibacterial activity against bla gene-negative and nitrocefin reaction-negative beta-lactamase harboring Campylobacter jejuni isolate P1962 by NCCLS agar doubling dilution method; outline: as §1
[15] = system: Campylobacter jejuni; assay: Antibacterial activity against bla gene-positive and nitrocefin reaction-positive beta-lactamase harboring Campylobacter jejuni isolate P1618 by NCCLS agar doubling dilution method; outline: as §1
[16] = system: Campylobacter jejuni; assay: Antibacterial activity against Campylobacter jejuni isolate P338 harboring blaOXA-61::cat gene by NCCLS agar doubling dilution method; outline: as §4
[17] = system: Campylobacter jejuni; assay: Antibacterial activity against bla gene-positive and nitrocefin reaction-negative beta-lactamase harboring Campylobacter jejuni isolate P1698 by NCCLS agar doubling dilution method; outline: as §1
[18] = system: Campylobacter jejuni; assay: Antibacterial activity against bla gene-positive and nitrocefin reaction-positive beta-lactamase harboring Campylobacter jejuni isolate P338 by NCCLS agar doubling dilution method; outline: as §2
[19] = system: Campylobacter coli; assay: Antibacterial activity against bla-positive and beta-lactamase-weakly positive Campylobacter coli isolate P1627 by NCCLS agar doubling dilution method; outline: as §2
[20] = system: Campylobacter coli; assay: Antibacterial activity against bla gene-positive and nitrocefin reaction-positive beta-lactamase harboring Campylobacter coli isolate P1826 by NCCLS agar doubling dilution method; outline: as §1
[21] = system: Campylobacter jejuni; assay: Antibacterial activity against bla gene-positive and nitrocefin reaction-positive beta-lactamase harboring Campylobacter jejuni isolate P790 by NCCLS agar doubling dilution method; outline: as §2
[22] = system: Campylobacter jejuni; assay: Antibacterial activity against bla gene-positive and nitrocefin reaction-positive beta-lactamase harboring Campylobacter jejuni isolate P305 by NCCLS agar doubling dilution method; outline: as §2
[23] = system: Campylobacter jejuni; assay: Antibacterial activity against bla gene-positive and nitrocefin reaction-positive beta-lactamase harboring Campylobacter jejuni isolate P1650 by NCCLS agar doubling dilution method; outline: as §1
[24] = system: Campylobacter coli; assay: Antibacterial activity against Campylobacter coli by NCCLS agar doubling dilution method; outline: as §3
[25] = system: Campylobacter jejuni; assay: Antibacterial activity against bla gene-negative and nitrocefin reaction-positive beta-lactamase harboring Campylobacter jejuni isolate P843 by NCCLS agar doubling dilution method; outline: as §1
[26] = system: Campylobacter jejuni; assay: Antibacterial activity against bla gene-positive and nitrocefin reaction-positive beta-lactamase harboring Campylobacter jejuni isolate P1093 by NCCLS agar doubling dilution method; outline: as §1

SMILES	MIC [1] [µg/mL]	MIC [2] [µg/mL]	MIC [3] [µg/mL]	MIC [4] [µg/mL]	MIC [5] [µg/mL]	MIC50 [6] [µg/mL]	MIC90 [6] [µg/mL]	MIC [7] [µg/mL]	MIC [8] [µg/mL]	MIC [9] [µg/mL]	MIC [10] [µg/mL]	MIC [11] [µg/mL]	MIC [12] [µg/mL]	MIC [13] [µg/mL]	MIC [14] [µg/mL]	MIC [15] [µg/mL]	MIC [16] [µg/mL]	MIC [17] [µg/mL]	MIC [18] [µg/mL]	MIC [19] [µg/mL]	also measured
CO[C@@]1(NC(=O)Cc2cccs2)C(=O)N2C(C(=O)O)=C(COC(N)=O)CS[C@@H]21 [CEFOXITIN]	256 (≈ 599 µM)	128 (≈ 299 µM)	256 (≈ 599 µM)	256 (≈ 599 µM)	256 (≈ 599 µM)	128 (≈ 299 µM)	256 (≈ 599 µM)	32 (≈ 74.9 µM)	128 (≈ 299 µM)	128 (≈ 299 µM)	64 (≈ 150 µM)	256 (≈ 599 µM)	32 (≈ 74.9 µM)	128 (≈ 299 µM)	256 (≈ 599 µM)	256 (≈ 599 µM)	512 (≈ 1200 µM)	128 (≈ 299 µM)	512 (≈ 1200 µM)	64 (≈ 150 µM)	MIC [20]: 128 µg/mL (≈ 299 µM); MIC [21]: 64 µg/mL (≈ 150 µM); MIC [22]: 128 µg/mL (≈ 299 µM); MIC [23]: 128 µg/mL (≈ 299 µM); MIC50 [24]: 128 µg/mL (≈ 299 µM); MIC90 [24]: > 256 µg/mL; MIC [25]: 256 µg/mL (≈ 599 µM); MIC [26]: 128 µg/mL (≈ 299 µM)
CCN1CCN(C(=O)N[C@@H](C(=O)N[C@@H]2C(=O)N3[C@@H]2SC(C)(C)[C@@H]3C(=O)O)c2ccccc2)C(=O)C1=O [PIPERACILLIN]	> 256	> 256	> 512	> 256	> 256	≥ 512	> 512	8 (≈ 15.5 µM)	> 256	16 (≈ 30.9 µM)	> 256	> 256	512 (≈ 989 µM)	256 (≈ 495 µM)	> 256	> 512	8 (≈ 15.5 µM)	> 512	> 256	512 (≈ 989 µM)	MIC [20]: 512 µg/mL (≈ 989 µM); MIC [21]: 128 µg/mL (≈ 247 µM); MIC [22]: > 256 µg/mL; MIC [23]: > 512 µg/mL; MIC [24]: 512 µg/mL (≈ 989 µM); MIC50 [24]: 512 µg/mL (≈ 989 µM); MIC90 [24]: 512 µg/mL (≈ 989 µM); MIC [25]: > 256 µg/mL; MIC [26]: 128 µg/mL (≈ 247 µM)
CO/N=C(\C(=O)N[C@@H]1C(=O)N2C(C(=O)O)=C(COC(N)=O)CS[C@H]12)c1ccco1 [CEFUROXIME]	128 (≈ 302 µM)	64 (≈ 151 µM)	128 (≈ 302 µM)	64 (≈ 151 µM)	128 (≈ 302 µM)	128 (≈ 302 µM)	128 (≈ 302 µM)	64 (≈ 151 µM)	128 (≈ 302 µM)	128 (≈ 302 µM)	64 (≈ 151 µM)	128 (≈ 302 µM)	32 (≈ 75.4 µM)	64 (≈ 151 µM)	64 (≈ 151 µM)	256 (≈ 603 µM)	128 (≈ 302 µM)	64 (≈ 151 µM)	128 (≈ 302 µM)	64 (≈ 151 µM)	MIC [20]: 64 µg/mL (≈ 151 µM); MIC [21]: 64 µg/mL (≈ 151 µM); MIC [22]: 64 µg/mL (≈ 151 µM); MIC [23]: 128 µg/mL (≈ 302 µM); MIC50 [24]: 128 µg/mL (≈ 302 µM); MIC90 [24]: 256 µg/mL (≈ 603 µM); MIC [25]: 64 µg/mL (≈ 151 µM); MIC [26]: 128 µg/mL (≈ 302 µM)
